{"data": "Published values of several laboratories", "target": "Muscarinic acetylcholine receptor M3 (CHRM3, Homo sapiens, UniProt P20309)", "concentration": "10 µM"}
{"Compound": "O=C(Nc1ccc(S(=O)(=O)N2CCC(Cl)CC2)cc1)c1ccc([N+](=O)[O-])o1", "assay": "ligand displacement, radioligand", "inhibition [%]": 13}
{"Compound": "N#Cc1cc(Cn2c(N3CCCC3)nc3ccccc32)ccc1F", "assay": "ligand displacement", "inhibition [%]": -31.1}
{"Compound": "Ic1cccc2cnccc12", "assay": "ligand displacement, radioligand", "inhibition [%]": 5}
{"Compound": "CCCNc1nc2ccccc2n1Cc1ccc(Cl)cc1", "assay": "ligand displacement", "inhibition [%]": -39.7}
{"Compound": "Oc1cccc(Nc2nc(-c3ccc(F)cc3F)cs2)c1", "assay": "cell-free assay", "inhibition [%]": -16.6}
{"Compound": "CCN(CC)c1ccc(C2Nc3ccc(C(=O)c4ccccc4)cc3NC3=C2C(=O)CC(C)(C)C3)cc1 (stereo not drawn)", "assay": "ligand displacement, radioligand", "inhibition [%]": 43}
{"Compound": "O=C1N=C(N2CCCCN2)S/C1=C\\c1ccc(F)cc1O", "assay": "ligand displacement, radioligand", "inhibition [%]": "< 10"}
{"Compound": "CCN(Cc1ccccc1C(F)(F)F)C(=O)C1CCN(S(=O)(=O)c2ccc3[nH]ncc3c2)CC1", "assay": "ligand displacement, radioligand", "inhibition [%]": 14}
{"Compound": "O=C(c1ccc(F)cc1)N(Cc1ccccc1)C1CCCCC1", "assay": "cell-free assay", "inhibition [%]": 17}
